PostGolgi yeast: growth inhibition of a yeast mutant, post-Golgi transport screen | post-Golgi transport phenotypic cell assay | inhibition, % at 10 µM | actives 0.9% (n = 98,000) | AID 739;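 further: yeast cells grown in 1536-well plates; yeast grown about 18 h at 30C before absorbance read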
BB579 growth dn: chemicals that inhibit yeast BB579 growth in restrictive medium (lifespan-shortening candidates); S. cerevisiae BB579 growth, OD615, 48 h; inhibition, % at 10 µM; actives 0.51% (n = 140,000); AID 804;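 active means inhibition above a set limit, 3 SD over the mean compound inhibition, cut at about 44% in these data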
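Test system: Saccharomyces cerevisiae DeaD strain BB579, replicative lifespan model yeast | Buffer or medium: Restrictive CSMM-D medium | Doses: One dose, 10 µM compound with 0.25% DMSO | Incubation: 48 h exposure, 30 °C | Detection: Culture absorbance at 615 nm | Control set: Amphotericin B at 10 µg/mL as positive control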
Yeast life ext: extends the lifespan of yeast; S. cerevisiae growth with nicotinamide, OD615; deaD strain in restrictive glucose medium; inhibition of the nicotinamide effect, % at 10 µM; actives 0.68% (n = 130,000); AID 775;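 active means inhibition above a set limit, placed 3 SD over the median of all compounds, cut at about 26% in these data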;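 further: 0% = nicotinamide-treated wells and 100% = cells grown without nicotinamide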
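Assay system: engineered S. cerevisiae DeaD replicative-lifespan strain, galactose-grown log-phase cells; Buffer or medium: CSMM-D glucose medium, restrictive; Probe or stimulus: nicotinamide 1.5 mM; Compound: single dose 10 µM compound, 0.25% DMSO; Schedule: 4 h preincubation then 48 h treatment at 30 °C; Technique: OD615 measurement.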
PostGolgi ctrl: yeast control strain growth, post-Golgi counter-screen; efflux-deficient yeast background strain, growth absorbance A615, 16 h; inhibition, % at 10 µM; actives 5% (n = 98,000); AID 738
An asterisk follows results filed as active. This excerpt belongs to a sample that is enriched for hits. Unless noted, no stated cut-off is given here; in the data, active means inhibition above about 30%; inactive means the rest.

Clc1ccc(-n2nnnc2-c2cnc(-c3ccncc3)nc2-c2cccs2)cc1 was read as BB579 growth dn -47.9.
Screening CCOc1cc(CNn2cn[nH]c2=S)cc(Cl)c1OCc1ccccc1F returned BB579 growth dn -3.4 and Yeast life ext -3.1.
For Cc1ccc(NS(=O)(=O)c2ccc(CCC(=O)N3CCOCC3)cc2)cc1 the results were PostGolgi yeast -14.7, BB579 growth dn 7.8, Yeast life ext -15.3 and PostGolgi ctrl -0.3.
Screening CC(=O)Nc1sc2c(c1C#N)CCCC2 returned PostGolgi yeast 7.8, BB579 growth dn -20.7, Yeast life ext -7.3 and PostGolgi ctrl 9.4.
For COc1ccc(S(=O)(=O)Nc2cc3c4c(oc3c3ccccc23)CCCC4=O)cc1 the results were PostGolgi yeast 2.4, BB579 growth dn -54.6, Yeast life ext -4.1 and PostGolgi ctrl 45.4*.
CC1/C(=N/O)CC(c2ccccc2)NC1c1ccccc1 (centres undefined) was read as PostGolgi yeast 22.1, BB579 growth dn 1.0, Yeast life ext -2.6 and PostGolgi ctrl 3.5.
`CCCCc1ccc(/C=C2\C(=O)ON=C2c2ccccc2)s1` gave BB579 growth dn -43.8 and Yeast life ext -3.0.
For Cc1ccc(NS(=O)(=O)c2cc(C(=O)O)ccc2Cl)cc1 the results were PostGolgi yeast -1.5, BB579 growth dn -31.2, Yeast life ext -5.7 and PostGolgi ctrl 2.8.
For CSc1ncc2c(n1)-c1cc(C)ccc1SC2 the results were PostGolgi yeast -3.4, BB579 growth dn -42.9, Yeast life ext -13.7 and PostGolgi ctrl 12.8.
`COC(=O)NC1CCC(CC2CCC(NC(=O)OC)CC2)CC1` (centres undefined) gave PostGolgi yeast 13.8, BB579 growth dn -47.8, Yeast life ext 13.3 and PostGolgi ctrl 49.5*.
For O=[N+]([O-])c1cccnc1NCCNc1ncc(C(F)(F)F)cc1Cl the results were PostGolgi yeast 5.5, BB579 growth dn -25.3, Yeast life ext -20.6 and PostGolgi ctrl 34.7*.
Screening Cc1ccc(S(=O)(=O)N2CCSC2)cc1C returned PostGolgi yeast 20.5, BB579 growth dn -38.6, Yeast life ext 12.1 and PostGolgi ctrl 8.7.
Screening O=C(C1CCN(S(=O)(=O)c2ccc3c(c2)OCCO3)CC1)N1CCc2ccccc21 returned PostGolgi yeast -10.3, BB579 growth dn -43.8, Yeast life ext -2.5 and PostGolgi ctrl 33.3*.
Screening Cc1ccc(O)c(-c2cc3ccccc3[nH]2)c1 returned PostGolgi yeast 1.3, BB579 growth dn -75.3, Yeast life ext -16.1 and PostGolgi ctrl 9.5.
Screening Cc1nc2ccccn2c1C(=O)NNS(=O)(=O)c1ccc(C(C)(C)C)cc1 returned BB579 growth dn -18.9 and Yeast life ext 4.2.
For Brc1ccc(-c2csc(-c3c[nH]c4ccccc34)n2)cc1 the results were PostGolgi yeast -4.3, BB579 growth dn -50.7, Yeast life ext -13.9 and PostGolgi ctrl 23.9.
O=C(O)c1cccc2c1C(=O)N(Cc1ccncc1)C2 was read as PostGolgi yeast -11.7, BB579 growth dn -16.4, Yeast life ext -10.9 and PostGolgi ctrl 34.8*.
Screening COc1cccc(C(=O)Nc2ccc3nc(N4CCN(c5ncccn5)CC4)cc(C)c3c2)c1OC returned PostGolgi yeast -2.0, BB579 growth dn -31.5, Yeast life ext -4.7 and PostGolgi ctrl 40.9*.
`Cc1ccc(-n2nnnc2CSc2nnc(-c3ccc(O)cc3)o2)cc1` gave BB579 growth dn 4.0 and Yeast life ext -3.6.
For CNC(=O)C1CC(=O)N(CCCc2ccccc2)C(=Nc2ccccc2)S1 (centres undefined) the results were PostGolgi yeast -1.6, BB579 growth dn -47.7, Yeast life ext -5.1 and PostGolgi ctrl 14.0.
Screening Oc1cccc2ccc(Nc3ccccn3)nc12 returned PostGolgi yeast 1.9, BB579 growth dn 96.7*, Yeast life ext -20.0 and PostGolgi ctrl 14.6.
For Cc1ccc(C2=NN3C(C(=O)c4ccccc4)Oc4ccccc4C3C2)cc1 (centres undefined) the results were PostGolgi yeast 11.6, BB579 growth dn -33.3, Yeast life ext -13.1 and PostGolgi ctrl 50.2*.
`CCCCNC(=O)Nc1ccccn1` gave PostGolgi yeast 3.6, BB579 growth dn 36.9, Yeast life ext -4.2 and PostGolgi ctrl 33.1*.
For CC1=C(C)/C(=N\OS(=O)(=O)c2ccccc2)C=CC1=O the results were PostGolgi yeast -4.6, BB579 growth dn 99.9*, Yeast life ext -16.8 and PostGolgi ctrl 26.7.
Screening COCCNc1nc(SCc2ccccc2)nc2sc3c(c12)CCC3 returned PostGolgi yeast 1.4, BB579 growth dn -37.4, Yeast life ext -15.3 and PostGolgi ctrl 14.9.
Screening CCOC(=O)c1c(C)sc(Sc2ccc(Cl)cc2[N+](=O)[O-])c1OC returned PostGolgi yeast 3.5, BB579 growth dn -54.8, Yeast life ext 2.7 and PostGolgi ctrl 21.6.
Cc1c(C(=O)NCC2COc3ccccc3O2)oc2ccc(S(=O)(=O)N3CCOCC3)cc12 (centres undefined) was read as PostGolgi yeast -10.9, BB579 growth dn -7.6, Yeast life ext -4.4 and PostGolgi ctrl 1.6.
For C/C(CC1CC(C)OC1=O)=N\NC(N)=S (centres undefined) the results were BB579 growth dn -21.8 and Yeast life ext 8.0.
`CCOc1ccc(Cl)cc1S(=O)(=O)N1CCN(c2ccc(F)cc2)CC1` gave PostGolgi yeast 0.3, BB579 growth dn -31.7, Yeast life ext -3.6 and PostGolgi ctrl 33.1*.
Screening Cc1cccc2c1NC(=O)/C2=C\C(=O)c1cccs1 returned PostGolgi yeast 3.7, BB579 growth dn -32.7, Yeast life ext 18.4 and PostGolgi ctrl 52.3*.
`CCc1nnc(NC(=O)c2ccc3c(c2)C(=O)N(C(C)(C)C)C3=O)s1` gave PostGolgi yeast -3.1, BB579 growth dn -22.1, Yeast life ext -1.2 and PostGolgi ctrl -9.8.
Screening COC(=O)c1sc2ccccc2c1-n1cccc1C(=O)C(=O)Nc1ccc(C)cc1 returned PostGolgi yeast -1.6, BB579 growth dn -53.9, Yeast life ext 37.7* and PostGolgi ctrl 7.5.
`COc1ccc(CNc2nc(NCc3ccc(OC)c(OC)c3)n(C(=O)c3cccs3)n2)cc1OC` gave PostGolgi yeast -1.6, BB579 growth dn -23.9, Yeast life ext -3.5 and PostGolgi ctrl 8.3.
Screening CC1CCN(c2cc(C#N)c(C#N)cc2[N+](=O)[O-])CC1 returned PostGolgi yeast -0.3, BB579 growth dn -30.9, Yeast life ext -6.0 and PostGolgi ctrl 76.4*.
`COc1ccc(-c2nn(CC(=O)Nc3ccc(Cl)c(Cl)c3)c(=O)c3ccccc23)cc1` gave PostGolgi yeast 7.0, BB579 growth dn -46.5, Yeast life ext -15.4 and PostGolgi ctrl 32.2*.
For Cc1ccc(-c2nc3ncccc3o2)cc1NC(=O)c1sc2ccccc2c1Cl the results were PostGolgi yeast 8.1, BB579 growth dn -34.4, Yeast life ext 2.9 and PostGolgi ctrl 1.8.
CCOc1ccc(CNC(=S)N/N=C\c2ccc([N+](=O)[O-])cc2)cc1 was read as PostGolgi yeast 1.6, BB579 growth dn -22.8, Yeast life ext -4.3 and PostGolgi ctrl 40.0*.
Cc1cc(-c2n[nH]c(=S)n2/N=C/c2cc([N+](=O)[O-])ccc2Cl)n[nH]1 was read as BB579 growth dn 96.5* and Yeast life ext 4.6.
`Cc1cccc(NS(=O)(=O)c2cc(C(=O)N3CCN(C)CC3)ccc2C)c1` gave PostGolgi yeast -4.2, BB579 growth dn -9.7, Yeast life ext -17.0 and PostGolgi ctrl 32.1*.

Source: PubChem BioAssay
